Consider one molecule from ChEMBL document CHEMBL5653613 (Mol Cancer Ther, 2013).

In data set [1] the test system is T47D. In words: Inhibition of clonogenic growth in human T47D cells incubated for 10 days by Hema-3 staining based microscopy. The class given is functional, cell-based. The conditions noted are these: dose 1-5 µmol/L, time 10.0 day. The gist of the method:
(§1)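 Colonies were stained with Hema-3, photographed under a microscope with a CCD camera, counted in duplicate, and expressed as % of control. Results are shown from 1 of 2 experiments.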

Data set [2] concerns MCF7. In words: Induction of polyploidy in human MCF7 cells at 5 uM incubated for 72 hrs by microscopic analysis. It is filed as functional, cell-based. The method in brief: (§2)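 Cells stained with Hema-3 and photographed under a light microscope with CCD camera. Polyploid cells scored as percent of the population.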
The test system of data set [3] is ZR-75-1. In words: Induction of polyploidy in human ZR-75-1 cells with RON-/- by microscopic analysis. It is filed as functional, cell-based. The method in brief:
(§3)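 Cells (2 106 per 60-mm dish) transiently transfected for 48 hours with 1 nmol/L scrambled or RON-specific siRNA, with knockdown confirmed by anti-RON Western blot. […] Polyploidy monitored and photographed by microscopy, with untransfected and scrambled-siRNA cells as comparators.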

Data set [4] deals with MCF7. The data set is described as follows: Induction of polyploidy in human MCF7 cells assessed as cells with 4N chromosome contents at 5 uM incubated for 24 hrs by PI staining based flow cytometry (reference value: 36). The class given is functional.
A short description of data set [5]: Effect on paclitaxel resistance in human ZR-75-1 cells with compound-induced polyploidy assessed as change in paclitaxel-induced cytotoxicity by measuring increase in paclitaxel IC50 at 5 umol/L preincubated for 72 hrs followed by compound washout and subsequent paclitaxel treatment for 72 hrs by MTS assay. The class given is functional, cell-based.
The test system of data set [6] is T47D. The data set is described as follows: Induction of polyploidy in human T47D cells at 5 umol/L incubated for 72 hrs by microscopic analysis relative to control. The class given is functional. The conditions noted are these: dose 5 µmol/L, at 5 µM. The gist of the method:
as §2

The test system of data set [7] is ZR-75-1. The data set is described as follows: Induction of polyploidy in human ZR-75-1 cells assessed as cells with 4N chromosome contents at 5 uM incubated for 48 hrs by PI staining based flow cytometry (reference value: 35). The class given is functional. On the technique in general: In flow cytometry, cells or beads pass a laser one at a time.
Data set [8] has as its system ZR-75-1. The data set is described as follows: Induction of polyploidy in human ZR-75-1 cells assessed as cells with 2N chromosome contents at 5 uM incubated for 24 hrs by PI staining based flow cytometry (reference value: 48). The class given is functional.
The test system of data set [9] is T47D. The data set is described as follows: Induction of polyploidy in human T47D cells assessed as cells with 2N chromosome contents at 5 uM incubated for 24 hrs by PI staining based flow cytometry (reference value: 48). It is filed as functional.
The subject of data set [10] is ZR-75-1. In words: Downregulation of histone H3 expression in human ZR-75-1 cells at 5 umol/L incubated upto 72 hrs by Western blot analysis. The class given is functional, cell-based. As to conditions: dose 5.0 µmol/L. The method in brief: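 Cells were treated with 5 µmol/L for 0, 24, 48 and 72 h. Lysates were immunoblotted for AURK-B, phospho-Ser10 histone H3 and total histone H3, with β-actin reprobe as the loading control. Detection by enhanced chemiluminescence.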
In general terms: Immunoblotting shows a protein as a band on a membrane.

Data set [11] has as its system ZR-75-1. The data set is described as follows: Inhibition of clonogenic growth in human ZR-75-1 cells incubated for 10 days by Hema-3 staining based microscopy. The conditions noted are these: dose 1-5 µmol/L, time 10.0 day. The class given is functional, cell-based. The gist of the method: as §1
Data set [12] has as its system T47D. In words: Induction of polyploidy in human T47D cells assessed as cells with 4N chromosome contents at 5 uM incubated for 48 hrs by PI staining based flow cytometry (reference value: 35). The class given is functional.
Data set [13] is described as follows: Effect on bleomycin resistance in human T47D cells with compound-induced polyploidy assessed as change in bleomycin-induced cytotoxicity by measuring increase in bleomycin IC50 at 5 umol/L preincubated for 72 hrs followed by compound washout and subsequent bleomycin treatment for 72 hrs by MTS assay. It is filed as functional, cell-based.
For data set [14], the system named is T47D. In words: Induction of cell cycle arrest at telophase in human T47D cells at 5 umol/L preincubated for 24 hrs followed by extensive compound washout and subsequent culturing in compound-free media measured upto 120 mins by immunofluorescence staining based analysis. The class given is functional. The conditions noted are these: dose 5.0 µmol/L. The method in brief:
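T-47D cells were treated at 37°C with 5 µmol/L for 24 h, washed extensively, then cultured in DMEM with 10% FBS for 30, 60 and 120 min. α- and γ-tubulin were detected by immunofluorescence with DAPI, imaged at 400×. The control was a 24 h preincubation with 5 µmol/L RO-3306. One of 2 experiments.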

A short description of data set [15]: Cmax in athymic mouse xenografted with human GTL-16 cells upto 50 mg/kg, po qd for 14 days consecutively. As to conditions: in vivo, time 14 day. The class given is ADME, organism-based. In general terms: Xenograft models place foreign cells or tissue in a host animal.
Data set [16] concerns T47D. The data set is described as follows: Induction of polyploidy in human T47D cells with RON-/- at 5 umol/L incubated for 72 hrs by microscopic analysis (reference value: 83.5 %). It is filed as functional. The conditions noted are these: dose 5 µmol/L, at 5 µM. The method in brief:
as §3

Activity calls are given as the source filed them. The rule behind the calls is not given here.

Consider `CCOc1ccn(-c2ccc(F)cc2)c(=O)c1C(=O)Nc1ccc(Oc2ccnc(N)c2Cl)c(F)c1` [BMS-777607], for which the inhibition entry in [1] and in data set [11] was “Dose-Dependent Effect” each time. Also, the outcome in data set [2], in [3] and in data set [14] was Active. Moreover, the Activity in [4] amounted to 45.5; in data set [6] it was 78%; in data set [7], 12; in [8] it was 15.5; in [9], 7.5; in data set [12], 22. The molecule also had an Activity in data set [16] of 79.4%. In addition, the IC50 in data set [5] was 20.8 nM; in data set [13], 2720 nM. For the same molecule, the outcome in data set [10] was inactive. Also, the peak level in [15] (Cmax) was 43.7 µM.

A word on the IC50: it is the concentration needed to halve the response being measured. In general, Cmax refers to the maximum level reached in the sampled fluid or tissue.
